GalR3 antagonist – blocks the human galanin receptor 3; HEK293 GalR3-CNG cAMP membrane potential fluorescence; galR3 body fused to GalR1 C-terminus; 360,000 compounds, 0.44% hits; O60755; AID 651719; inhibition, % at 3 µM;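 active = inhibition above the screen-wide average plus 3 SD, cut at about 13% in these data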;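 note: forskolin and galanin both at EC90 stimulate the cells; cAMP rise reported by CNG channel membrane potential dye signal; 0% = forskolin plus galanin with DMSO and 100% = forskolin alone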
TAAR1 ag – human TAAR1 agonism; Q96RJ0; CHO RD-HGA16 TAAR1, Fluo-8 calcium fluorescence; vehicle wells 0%, saturating PEA agonist 100%; activation, % at 3 µM; 360,000 compounds, 0.99% hits; AID 624467;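 active = activation above the mean activation of all test compounds in the run plus 3 SD, cut at about 38% in these data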
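Repeats: no replicates (n 1) | Material: CHO-derived RD-HGA16 cells with stable Gα16 and human TAAR1 | Technique: Kinetic Fluo-8 calcium fluorescence | Schedule: 17-24 h seeding, 75 min 37 °C dye, 30 min RT | Evaluation: % activation from peak over basal fluorescence ratio, DMSO-to-PEA scaled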
OX1R antag-1 – blocks the human orexin 1 receptor; CHO/OX1R cells, Fluo-8 calcium fluorescence, orexin A; O43613; 330,000 compounds, 0.43% hits; inhibition, % at 5 µM;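 active = inhibition above its plate's threshold, mean inhibition of all tested compounds on the plate plus 3 SD, cut at about 37% in these data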;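 note: 0% = orexin A challenge wells and 100% = SB-334867-A antagonist wells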
Target sequence (O43613 whole entry, looked up): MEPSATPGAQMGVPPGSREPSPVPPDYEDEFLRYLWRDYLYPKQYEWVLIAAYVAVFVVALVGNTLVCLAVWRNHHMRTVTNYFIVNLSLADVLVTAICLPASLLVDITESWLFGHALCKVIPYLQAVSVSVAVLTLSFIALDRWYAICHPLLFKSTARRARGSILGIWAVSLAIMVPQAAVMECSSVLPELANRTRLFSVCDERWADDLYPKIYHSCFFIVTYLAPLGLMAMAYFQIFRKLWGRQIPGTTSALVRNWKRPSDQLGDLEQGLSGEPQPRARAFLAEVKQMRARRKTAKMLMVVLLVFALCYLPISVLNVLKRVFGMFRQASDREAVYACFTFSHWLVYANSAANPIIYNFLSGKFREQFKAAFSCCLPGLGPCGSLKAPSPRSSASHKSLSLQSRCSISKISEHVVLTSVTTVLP
TAAR1 antagonist – human TAAR1 antagonism | 360,000 compounds, 1.5% hits | inhibition, % at 3 µM | CHO RD-HGA16 TAAR1, Fluo-8 calcium fluorescence, antagonist | AID 624466;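 active = inhibition above a per-plate cutoff, the mean inhibition of test compounds on that plate plus 3 SD, cut at about 49% in these data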;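 note: 0% = DMSO plus EC80 beta-PEA response and 100% = DMSO alone without agonist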
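Material: RD-HGA16 CHO cells with stable hTAAR1 and Gα16; Dosing: single nominal final test compound concentration of 3 µM; Schedule: seeding 17-24 h prior, 75-min 37 °C, 30-min RT dye loading; Detection: kinetic Fluo-8 calcium fluorescence measurement; Measure: % inhibition from peak post-agonist over basal fluorescence ratio; Benchmarks: vehicle and agonist controls.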
OX1R antag-2 – OX1R (human) antagonism; OX1R-expressing cells, FRET antagonist read-out; inhibition, % at 6.6 µM; 330,000 compounds, 1.8% hits; AID 485270; O43613; in the data active = inhibition mostly above about 38%, no sharp cut-off; inactive = mostly below about 40%;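 note: 0% = agonist challenge alone and 100% = reference antagonist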
CHO parental Ca – signal in parental CHO cells, OX1R antagonist counter-screen | AID 463079 | 330,000 compounds, 0.63% hits | parental CHO-K1, ATP-induced calcium, Fluo-8 fluorescence | inhibition, % at 5.6 µM;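 active = inhibition above that plate's mean sample inhibition plus 3 SD, cut at about 26% in these data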;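 note: 0% = ATP-challenged DMSO wells and 100% = DMSO wells without ATP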
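Assay system: parental CHO cells; Read-out basis: percent inhibition of ATP-evoked calcium rise, normalized to controls; Benchmarks: ATP and no-ATP DMSO wells; Compound dosing: single nominal dose of 5.6 µM per compound; Signal: Fluo-8 calcium dye fluorescence; Also added: ATP as calcium-mobilizing challenge; Repeats: singlicate.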
GalR3 conf – confirmation of human galanin receptor 3 antagonists; shares compounds with GalR3 antagonist; HEK293 GalR3 CNG cAMP biosensor, membrane potential fluorescence; galR3 fused to GalR1 carboxy tail; challenged with forskolin and galanin at EC90; inhibition, % at 3 µM; 1,600 compounds, 59% hits; AID 652245;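 active = inhibition above the primary screen's cutoff, the mean inhibition of all screened compounds plus 3 SD, cut at about 13% in these data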;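 note: 0% = forskolin plus galanin and 100% = forskolin alone with DMSO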
CNG parental – counter-screen for GalR3 antagonists: nonspecific agonists in parental HEK-CNG cells; shares compounds with GalR3 antagonist; 1,600 compounds, 10% hits; HEK293-CNG parental cells, cAMP membrane potential fluorescence; normalised: DMSO wells 0%, forskolin wells 100%; AID 652268; activation, % at 3 µM; in the data active = activation above about 1.3%
* marks the source's active call; other numbers are inactive results; nt = not tested or not shown. A selection: hits, their analogues and other compounds. The true share with any hit is near 4.2%.

SMILES	GalR3 antagonist	TAAR1 ag	OX1R antag-1	TAAR1 antagonist	OX1R antag-2	CHO parental Ca	GalR3 conf	CNG parental
O=C(NCCCn1ccnc1)c1ccncc1	-4	21	-1	-8	5	9	nt	nt
C#Cc1ccc(NC(=O)C2(C)CCN2C(=O)Cc2ccc(C(C)C)cc2)cc1 (stereo not drawn)	84*	0	nt	5	nt	nt	92*	0
CC1Nc2ncnc(N3CCOCC3)c2N(Cc2ccc(Cl)cc2)C1=O (stereo not drawn)	-2	5	-26	-3	-2	-27	nt	nt
CCCOc1ccc(Cn2c(=O)oc3ccc(C)cc32)cc1OC	14*	15	-30	-11	8	-11	0	0
Cc1cc(S(=O)(=O)Nc2ccc(C(=O)NCC3CCCO3)cc2)ccc1F (stereo not drawn)	-2	1	-12	11	8	-8	nt	nt
COc1ccccc1-[n+]1c(C)cc(/C=C2\Sc3ccccc3N2C)cc1C	44*	22	62*	30	39	69*	107*	0
O=C(Nc1ncn[nH]1)c1cc([N+](=O)[O-])ccc1Cl	-9	-1	-18	5	8	-7	nt	nt
COc1cc(C#Cc2c(-c3ccccc3OC)oc3ccccc23)cc(OC)c1	13*	0	-5	1	7	-28	6	0
CC(=O)N1CCc2cc(S(=O)(=O)NCCC3=CCCCC3)ccc21	82*	13	38	22	42	38*	80*	0
CC(C)OCCCNC(=O)C1CCC(CNS(=O)(=O)c2ccccc2)CC1 (stereo not drawn)	26*	0	-12	13	11	-8	4	0
COC(=O)c1cc2sc(Cl)cc2n1CC(=O)NCC1CCCO1 (stereo not drawn)	6	14	1	-10	27	-12	nt	nt
COc1cc(CCCN2C(N)=NC[C@@H]2c2ccccc2)cc(OC)c1OC	nt	3	-9	3	18	-8	4	0
C#Cc1ccc(NC(=O)C2(C)CCN2C(=O)Cc2ccc(C(C)(C)C)cc2)cc1 (stereo not drawn)	27*	5	nt	24	nt	nt	94*	0
COc1ccccc1CC(=O)N1CCCc2ccccc21	nt	3	-19	1	13	-2	3	1
NS(=O)(=O)c1ccc(CNC(=O)c2csc3c2CCCC3)cc1	27*	-1	-26	-8	13	-20	13*	0
CCn1nc(CC(=O)Nc2ccc(-n3cnnn3)c(OC)c2)c2ccccc2c1=O	17*	8	-30	-7	15	-26	17*	0
COc1cc(-c2nn3c(C4CCCCC4)nnc3s2)cc(OC)c1OC	18*	7	-17	35	14	-10	8	0
Cc1ccc(-c2sc(C(=O)NN)c(C)c2C#N)cc1	27*	0	-17	-21	7	-11	25*	0
Cc1ccc(/C=C/C(=O)Nc2ccccc2C(N)=O)cc1	nt	-2	-14	6	17	-9	4	0
COc1ccc([C@H]2C=C(C(=O)O)O[C@@H](OCCCCO)C2)cc1	17*	4	-1	-6	32	-6	-1	0
COc1ccc(OC)c2sc(N3CCN(c4ccccc4)CC3)nc12	15*	6	-30	7	6	-16	11	-1
O=C(NC1CCCCC1c1ccccc1)c1ccccc1 (stereo not drawn)	16*	0	nt	4	nt	nt	4	0
N=c1c(S(=O)(=O)c2ccccc2)cc2c(=O)n3ccccc3nc2n1CC1CCCO1 (stereo not drawn)	-1	2	-7	2	27	1	nt	nt
Cn1c(CNc2nc3ccccc3n2C)nc2ccccc21	15*	2	-26	4	15	-26	0	0
O=C(N=Nc1c(O)n(Cc2ccccc2)c2ccccc12)c1cc2ccccc2cc1O	0	0	-21	7	7	5	nt	nt
SMILES	GalR3 antagonist	TAAR1 ag	OX1R antag-1	TAAR1 antagonist	OX1R antag-2	CHO parental Ca	GalR3 conf	CNG parental
COC(=O)C1(C(C[N+](=O)[O-])c2ccco2)C(=O)NCC1c1ccccc1 (stereo not drawn)	-3	2	-25	-20	14	-7	nt	nt
CCn1cc([N+](=O)[O-])c(C(=O)N2N=C(c3ccc(Cl)c(Cl)c3)CC2c2ccccc2O)n1 (stereo not drawn)	15*	10	73*	23	18	44*	20*	0
CCOC(=O)C1=C(C)NC2=C(C(=O)CC(C)(C)C2)C1c1ccc(O)c(OCC)c1 (stereo not drawn)	22*	0	-10	-2	11	0	29*	0
CCC1Sc2ccc(S(=O)(=O)CCC(=O)Nc3ccccc3Br)cc2NC1=O (stereo not drawn)	-4	3	-28	-4	2	-17	nt	nt
Cc1ccc(NC(=O)COc2ccc(N(C)C(=O)C(C)(C)C)cc2)cc1S(=O)(=O)N1CCCCC1	93*	10	73*	52*	20	78*	105*	-1
Cc1ccc2nc(-c3ccc(N4C(=O)CC(N5CCN(CCO)CC5)C4=O)cc3)sc2c1 (stereo not drawn)	-4	0	-3	-1	21	4	nt	nt
Cc1ccc2nc(N(CCCN(C)C)C(=O)c3sc4ccccc4c3Cl)sc2c1	-7	35	-14	18	8	5	nt	nt
CCOc1ccc(N2CC(=O)Nc3ccccc3NCC2=O)cc1	-3	4	-11	3	9	-7	nt	nt
COc1cc2c3c(c1)C(C)CC(C)(C)N3C(=O)C2=O (stereo not drawn)	22*	-1	-77	-45	44*	0	23*	1
COc1ccc(-c2noc(CCC(=O)Nc3ccc(C)c(C)c3)n2)cc1	6	4	21	-5	16	-1	nt	nt
COc1ccc(C(=O)/C=C/c2ccccc2)c(OC)c1	-4	0	2	4	33	-7	nt	nt
CCC(c1nnnn1CCOC)N(Cc1ccc(C)cc1)Cc1cc2cc(OC)ccc2[nH]c1=O (stereo not drawn)	6	2	-27	-6	27	-25	nt	nt
CCC(C)C1NC(=S)N(Cc2ccccc2)C1=O (stereo not drawn)	-7	5	18	1	47	-20	nt	nt
Cc1cc(NC(=O)CSc2nnc(-c3ccco3)o2)no1	nt	0	-7	-6	1	-7	-5	0
COc1ccc(N(CC(=O)N/N=C/c2ccc(OC)c(OC)c2)S(=O)(=O)c2ccccc2)cc1	14*	-2	-15	2	4	-13	34*	0
CC(=O)Nc1ccc(NC(=O)C(=O)NCC(c2ccco2)N2CCc3ccccc32)cc1 (stereo not drawn)	0	0	-30	-1	14	-20	nt	nt
O=c1ccn(CCOc2ccc(Cl)cc2)c(=O)[nH]1	0	8	-8	-3	8	-8	nt	nt
